Test results from ChEMBL document CHEMBL1156416, “Influence of high mutation rates on the mechanisms and dynamics of in vitro and in vivo resistance development to single or combined antipseudomonal agents” (Antimicrob Agents Chemother, 2007).
Values after ≈ are worked out from the molar mass of the structure shown. Active and inactive are the calls of the source. The rule behind the calls is not given here.

Assays:
Pseudomonas aeruginosa [1] = assay: Antibacterial activity against Pseudomonas aeruginosa PAO1 by Etest; type: functional
Procedure, shortened: (§1)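 Etest strips were applied on Mueller-Hinton agar following the manufacturer's recommendations. For PAOΔmutS, the MIC read was that of the main population, ignoring resistant colonies growing within the inhibition ellipse.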

Pseudomonas aeruginosa [2] = assay: Antibacterial activity against Pseudomonas aeruginosa PAOdeltamutS by Etest; type: functional; procedure, shortened: as §1
Mus musculus [3] = assay: fCmax in Pseudomonas aeruginosa PAO1 infected C57BL/6J mouse at 70 mg/kg, ip administered every 3 hrs; type: ADME, organism-based; design: dose 70 mg/kg, route intraperitoneal; settings: in vivo
[4] = Half life of free unbound fraction in Pseudomonas aeruginosa PAO1 infected C57BL/6J mouse at 70 mg/kg, ip administered every 3 hrs; type: ADME, organism-based; design: dose 70 mg/kg, route intraperitoneal; settings: in vivo, read-out: t1/2 unbound fraction (converted)
Mus musculus [5] = assay: fAUC (0 to 24 hrs) in Pseudomonas aeruginosa PAO1 infected C57BL/6J mouse at 70 mg/kg, ip administered every 3 hrs; type: ADME, organism-based; design: dose 70 mg/kg, route intraperitoneal; settings: in vivo
[6] = fAUC (0 to 24 hrs)/MIC ratio in Pseudomonas aeruginosa PAO1 infected C57BL/6J mouse at 70 mg/kg, ip administered every 3 hrs; type: functional; settings: route intraperitoneal
[7] = fAUC (0 to 24 hrs)/MIC ratio in Pseudomonas aeruginosa PAOdeltamutS infected C57BL/6J mouse at 70 mg/kg, ip administered every 3 hrs; type: functional; settings: route intraperitoneal
[8] = fCmax/MIC ratio in Pseudomonas aeruginosa PAO1 infected C57BL/6J mouse at 70 mg/kg, ip administered every 3 hrs; type: functional; settings: route intraperitoneal
[9] = fCmax/MIC ratio in Pseudomonas aeruginosa PAOdeltamutS infected C57BL/6J mouse at 70 mg/kg, ip administered every 3 hrs; type: functional; settings: route intraperitoneal
Pseudomonas aeruginosa [10] = assay: f%T>MIC in Pseudomonas aeruginosa PAO1 infected C57BL/6J mouse at 70 mg/kg, ip administered every 3 hrs; type: functional; settings: route intraperitoneal
Pseudomonas aeruginosa [11] = assay: Antibacterial activity against Pseudomonas aeruginosa PAO1 infected in C57BL/6J mouse assessed as mortality at 70 mg/kg, ip administered every 3 hrs; type: functional; settings: route intraperitoneal
Procedure, shortened: (§2)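 Female C57BL/6J mice (20–25 g) were infected transtracheally under ketamine/xylazine with about 2 × 10⁴ agarose-bead-embedded cells. Beginning 24 h later, they received ceftazidime 70 mg/kg every 3 h or a sterile water placebo for 3 days. There were 30 mice per group from two independent experiments of 15. Mortality was recorded as the percentage of animals per group.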

Pseudomonas aeruginosa [12] = assay: Antibacterial activity against Pseudomonas aeruginosa PAOdeltamutS infected in C57BL/6J mouse assessed as mortality at 70 mg/kg, ip administered every 3 hrs; type: functional; settings: route intraperitoneal; procedure, shortened: as §2
Pseudomonas aeruginosa [13] = assay: Antibacterial activity against Pseudomonas aeruginosa PAO1 infected in C57BL/6J mouse assessed as lung bacterial count at 70 mg/kg, ip administered every 3 hrs; type: functional, organism-based; design: dose 70 mg/kg
Procedure, shortened: (§3)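 Female C57BL/6J mice (20–25 g) were anesthetized with ketamine/xylazine ip. They were inoculated transtracheally with about 2 × 10⁴ cells embedded in agarose beads. Ceftazidime 70 mg/kg every 3 h (or sterile water placebo) started 24 h after inoculation and ran for 3 days, 30 mice per group in two experiments. Lungs were taken 24 h after treatment ended, homogenized in saline, diluted 1/10 serially and plated on MHA; median counts were reported.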

Pseudomonas aeruginosa [14] = assay: Antibacterial activity against Pseudomonas aeruginosa PAOdeltamutS infected in C57BL/6J mouse assessed as lung bacterial count at 70 mg/kg, ip administered every 3 hrs; type: functional, organism-based; design: dose 70 mg/kg; procedure, shortened: as §3
Pseudomonas aeruginosa [15] = assay: Antibacterial activity against Pseudomonas aeruginosa PAO1 infected in C57BL/6J mouse assessed as mortality at 20 mg/kg, ip administered every 6 hrs; type: functional; settings: route intraperitoneal
Pseudomonas aeruginosa [16] = assay: Antibacterial activity against Pseudomonas aeruginosa PAOdeltamutS infected in C57BL/6J mouse assessed as mortality at 20 mg/kg, ip administered every 6 hrs; type: functional; settings: route intraperitoneal
Mus musculus [17] = assay: fCmax in Pseudomonas aeruginosa PAO1 infected C57BL/6J mouse at 10 mg/kg, ip administered every 6 hrs; type: ADME, organism-based; design: dose 10 mg/kg, route intraperitoneal; settings: in vivo
[18] = Half life of free unbound fraction in Pseudomonas aeruginosa PAO1 infected C57BL/6J mouse at 10 mg/kg, ip administered every 6 hrs; type: ADME, organism-based; design: dose 10 mg/kg, route intraperitoneal; settings: in vivo, read-out: t1/2 unbound fraction (converted)
Mus musculus [19] = assay: fAUC (0 to 24 hrs) in Pseudomonas aeruginosa PAO1 infected C57BL/6J mouse at 10 mg/kg, ip administered every 6 hrs; type: ADME, organism-based; design: dose 10 mg/kg, route intraperitoneal; settings: in vivo
[20] = fAUC (0 to 24 hrs)/MIC ratio in Pseudomonas aeruginosa PAO1 infected C57BL/6J mouse at 10 mg/kg, ip administered every 6 hrs; type: functional; settings: route intraperitoneal
[21] = fAUC (0 to 24 hrs)/MIC ratio in Pseudomonas aeruginosa PAOdeltamutS infected C57BL/6J mouse at 10 mg/kg, ip administered every 6 hrs; type: functional; settings: route intraperitoneal
[22] = fCmax/MIC ratio in Pseudomonas aeruginosa PAO1 infected C57BL/6J mouse at 10 mg/kg, ip administered every 6 hrs; type: functional; settings: route intraperitoneal
[23] = fCmax/MIC ratio in Pseudomonas aeruginosa PAOdeltamutS infected C57BL/6J mouse at 10 mg/kg, ip administered every 6 hrs; type: functional; settings: route intraperitoneal
Pseudomonas aeruginosa [24] = assay: Antibacterial activity against Pseudomonas aeruginosa PAO1 infected in C57BL/6J mouse assessed as mortality at 10 mg/kg, ip administered every 6 hrs; type: functional; settings: route intraperitoneal
Pseudomonas aeruginosa [25] = assay: Antibacterial activity against Pseudomonas aeruginosa PAOdeltamutS infected in C57BL/6J mouse assessed as mortality at 10 mg/kg, ip administered every 6 hrs; type: functional; settings: route intraperitoneal
Pseudomonas aeruginosa [26] = assay: Antibacterial activity against Pseudomonas aeruginosa PAO1 infected in C57BL/6J mouse assessed as lung bacterial count at 10 mg/kg, ip administered every 6 hrs; type: functional, organism-based; design: dose 10 mg/kg
Pseudomonas aeruginosa [27] = assay: Antibacterial activity against Pseudomonas aeruginosa PAOdeltamutS infected in C57BL/6J mouse assessed as lung bacterial count at 10 mg/kg, ip administered every 6 hrs; type: functional, organism-based; design: dose 10 mg/kg

Compound: CO/N=C(\C(=O)N[C@@H]1C(=O)N2C(C(=O)[O-])=C(C[N+]3(C)CCCC3)CS[C@H]12)c1csc(N)n1
- MIC (Pseudomonas aeruginosa [1]): 1 µg/mL (≈ 2.08 µM)
- MIC (Pseudomonas aeruginosa [2]): 1 µg/mL (≈ 2.08 µM)

Compound: C[C@H]1[C@H](NC(=O)/C(=N\OC(C)(C)C(=O)O)c2csc(N)n2)C(=O)N1S(=O)(=O)O [AZTREONAM]
- MIC (Pseudomonas aeruginosa [1]): 1.5 µg/mL (≈ 3.44 µM)
- MIC (Pseudomonas aeruginosa [2]): 1.5 µg/mL (≈ 3.44 µM)

Compound: CC(C)(O/N=C(\C(=O)N[C@@H]1C(=O)N2C(C(=O)[O-])=C(C[n+]3ccccc3)CS[C@H]12)c1csc(N)n1)C(=O)O [CEFTAZIDIME]
- fc max (Mus musculus [3]): 183.1 mg/L
- half-life [4]: 24 min
- fAUC (Mus musculus [5]): 593.6 µg·h/mL
- MIC (Pseudomonas aeruginosa [1]): 1 µg/mL (≈ 1.83 µM)
- fAUC/MIC [6]: 594
- fAUC/MIC [7]: 594
- fc max [8]: 183
- fc max [9]: 183
- f %t > MIC (Pseudomonas aeruginosa [10]): 54%
- mortality at 70 mg/kg (Pseudomonas aeruginosa [11]): 56.7%
- mortality at 70 mg/kg (Pseudomonas aeruginosa [12]): 43.3%
- Activity (Pseudomonas aeruginosa [13]): Active
- Activity (Pseudomonas aeruginosa [14]): Active
- MIC (Pseudomonas aeruginosa [2]): 1 µg/mL (≈ 1.83 µM)

Compound: O=C(N[C@H](CO)[C@H](O)c1ccc([N+](=O)[O-])cc1)C(Cl)Cl [CHLORAMPHENICOL]
- MIC (Pseudomonas aeruginosa [1]): 32 µg/mL (≈ 99 µM)
- MIC (Pseudomonas aeruginosa [2]): 32 µg/mL (≈ 99 µM)

Compound: O=C(O)c1cn(C2CC2)c2cc(N3CCNCC3)c(F)cc2c1=O [CIPROFLOXACIN]
- mortality at 20 mg/kg (Pseudomonas aeruginosa [15]): 26.7%
- mortality at 20 mg/kg (Pseudomonas aeruginosa [16]): 26.7%
- MIC (Pseudomonas aeruginosa [2]): 0.12 µg/mL (≈ 0.362 µM)

Compound: C[C@@H](O)[C@H]1C(=O)N2C(C(=O)O)=C(SCCNC=N)C[C@H]12 [IMIPENEM ANHYDROUS]
- MIC (Pseudomonas aeruginosa [1]): 1.5 µg/mL (≈ 5.01 µM)
- MIC (Pseudomonas aeruginosa [2]): 1.5 µg/mL (≈ 5.01 µM)

Compound: C[C@@H](O)[C@H]1C(=O)N2C(C(=O)O)=C(S[C@@H]3CN[C@H](C(=O)N(C)C)C3)[C@H](C)[C@H]12 [MEROPENEM]
- MIC (Pseudomonas aeruginosa [1]): 0.5 µg/mL (≈ 1.3 µM)
- MIC (Pseudomonas aeruginosa [2]): 0.75 µg/mL (≈ 1.96 µM)

Compound: CN(C)[C@@H]1C(O)=C(C(N)=O)C(=O)[C@@]2(O)C(O)=C3C(=O)c4c(O)cccc4[C@@](C)(O)[C@H]3C[C@@H]12 [TETRACYCLINE]
- MIC (Pseudomonas aeruginosa [1]): 24 µg/mL (≈ 54 µM)
- MIC (Pseudomonas aeruginosa [2]): 24 µg/mL (≈ 54 µM)

Compound: NC[C@H]1O[C@H](O[C@H]2[C@H](O)[C@@H](O[C@H]3O[C@H](CO)[C@@H](O)[C@H](N)[C@H]3O)[C@H](N)C[C@@H]2N)[C@H](N)C[C@@H]1O [TOBRAMYCIN]
- fc max (Mus musculus [17]): 19.07 mg/L
- half-life [18]: 33 min
- fAUC (Mus musculus [19]): 42.96 µg·h/mL
- MIC (Pseudomonas aeruginosa [1]): 1 µg/mL (≈ 2.14 µM)
- fAUC/MIC [20]: 43
- fAUC/MIC [21]: 43
- fc max/MIC [22]: 19
- fc max/MIC [23]: 19
- mortality at 10 mg/kg (Pseudomonas aeruginosa [24]): 66.7%
- mortality at 10 mg/kg (Pseudomonas aeruginosa [25]): 60%
- f %t > MIC (Pseudomonas aeruginosa [26]): Active
- f %t > MIC (Pseudomonas aeruginosa [27]): Active
- MIC (Pseudomonas aeruginosa [2]): 1 µg/mL (≈ 2.14 µM)
